The source of these data is ChEMBL document CHEMBL5678799 (Biochem J, 2009).

Structures are written as SMILES. Calls of active or inactive are those of the source. The calls are words filed in the database; no cut-off is given here.

Experiment [1] deals with Ephrin type-B receptor 3 (Homo sapiens) (UniProt P54753). Nature of the experiment: Inhibition of recombinant human N-terminal His6-tagged EPHB3 (561 to 998 residues) expressed in Escherichia coli assessed as remaining activity at 1 uM using Poly(Glu, Tyr) as substrate incubated for 30 mins in presence of [gamma-33P]ATP by filter binding method relative to control. The gist of the method: (§1)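 Panel assays were run for 30 min at 21 °C, within the linear range for time and enzyme. […] Results are percent activity remaining relative to compound-free control, averaged from triplicate ± S.D.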

Experiment [2] concerns the target Homeodomain-interacting protein kinase 2 (Homo sapiens) (UniProt Q9H2X6). Nature of the experiment: Inhibition of recombinant human N-terminal GST-tagged HIPK2 (165 to 564 residues) expressed in Escherichia coli assessed as remaining activity at 10 uM using MBP as substrate incubated for 30 mins in presence of [gamma-33P]ATP by filter binding method relative to control. The gist of the method:
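Radiometric kinase panel run robotically at room temperature (21 °C) for 30 min, linear in time and enzyme. […] Activity is expressed as percent of control without compound, from triplicate determinations ± S.D.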

The subject of the next experiment is HEK293. The experiment in a line: Inhibition of PI3K in serum starved HEK293 cells expressing GST-tagged-AKT1 S473D mutant assessed as reduction in IGF1-stimulated AKT1 phosphorylation at Thr308 residue at 100 to 1000 nM incubated for 20 mins by immunoblot analysis. To be noted: Homo sapiens, dose 100-1000 nM. Type of experiment: cell-based. Put shortly:
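HEK-293 cells transfected with wild-type or S473D GST–Akt1. At 24 h, serum-starved 16 h, pretreated 30 min with inhibitor, then stimulated with IGF-1 for 20 min. Lysates immunoblotted for Thr308 phosphorylation. Three separate experiments.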
Background: In western blotting, separated proteins are transferred to a membrane and probed.

For experiment [3], the target named is Serine/threonine-protein kinase PAK 6 (Homo sapiens) (UniProt Q9NQU5). The experiment in a line: Inhibition of recombinant human N-terminal GST-tagged PAK6 (2 to 681 residues) expressed in Escherichia coli assessed as remaining activity at 1 uM using RRRLSFAEPG as substrate incubated for 30 mins in presence of [gamma-33P]ATP by filter binding method relative to control. Put shortly:
as §1

Experiment [4] has as its target Sphingosine kinase 1 (Homo sapiens) (UniProt Q9NYA1). Nature of the experiment: Inhibition of SPHK1 (unknown origin) assessed as remaining activity at 1 uM using sphingosine as substrate incubated for 30 mins in presence of ATP relative to control. The gist of the method: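 SPHK1 assayed with 10 μM sphingosine, 10 μM ATP in 50 mM Tris/HCl pH 7.5, 150 mM NaCl, 5 mM MgCl2, 1 mM EGTA, 1 mM DTT, 30 min at room temperature. ATP remaining read by Kinase-Glo Plus luminescence after 10 min. Activity as % of control, triplicate.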

Experiment [5] relates to Ribosomal protein S6 kinase beta-1 (Homo sapiens), P23443 [T412E]. The experiment in a line: Inhibition of recombinant human His6-tagged S6K1 T412E mutant (1 to 421 residues) expressed in baculovirus infected Sf21 cells assessed as remaining activity at 1 uM using KKRNRTLTV as substrate incubated for 30 mins in presence of [gamma-33P]ATP by filter binding method relative to control. Put shortly: (§2)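 Incubations ran robotically for 30 min at room temperature (21 °C) under linear conditions. Results are percent activity remaining versus controls without compound, as the mean of triplicates ± S.D.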

Experiment [6] deals with Eukaryotic elongation factor 2 kinase (Homo sapiens) (UniProt O00418). Nature of the experiment: Inhibition of recombinant human N-terminal GST-tagged EF2K (2 to 725 residues) expressed in Escherichia coli assessed as remaining activity at 1 uM using RKKFGESKTKTKEFL as substrate incubated for 30 mins in presence of [gamma-33P]ATP by filter binding method relative to control. The gist of the method: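 Kinase panel run robotically at 21 °C for 30 min, linear in time and enzyme. […] Compound tested at 1 or 10 µM. Activity given as percentage of incubations without compound, mean of triplicates ± S.D.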

Experiment [7] addresses CDK2/Cyclin A2 (Homo sapiens) (UniProt P24941+P20248). Nature of the experiment: Inhibition of recombinant human N-terminal GST-tagged CDK2 (2 to 298 residues)/N-terminal GST-tagged Cyclin A2 (171 to 432 residues) expressed in Escherichia coli assessed as remaining activity at 10 uM using YSPTSPSYSPTSPSYSPTSPKKK as substrate incubated for 30 mins in presence of [gamma-33P]ATP by filter binding method relative to control. Put shortly: as §2

Experiment [8] concerns the target Myosin light chain kinase (Homo sapiens) (UniProt Q32MK0). Nature of the experiment: Inhibition of MLCK (unknown origin) assessed as remaining activity at 1 uM relative to control. Put shortly:
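Profiling-centre panel assay performed robotically at 21 °C for 30 min, linear with time and enzyme. […] Values are percent of compound-free control activity, the mean of triplicates ± S.D.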

Experiment [9] has as its target Tyrosine-protein kinase Lck (Homo sapiens) (UniProt P06239). Nature of the experiment: Inhibition of recombinant human N-terminal His6-tagged LCK (2 to 509 residues) expressed in baculovirus infected Sf21 cells assessed as remaining activity at 10 uM using KVEKIGEGTYGVVYK as substrate incubated for 30 mins in presence of [gamma-33P]ATP by filter binding method relative to control. The gist of the method:
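Assays ran 30 min at 21 °C, robotically and in the linear range. Remaining activity is given relative to incubations lacking compound, as the average of triplicate determinations ± S.D.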

A further experiment addresses mTORC1 (Homo sapiens) (UniProt P42345+Q8N122+Q9BVC4). To be noted: HEK293, dose 30.0 nM, time 30.0 min.
The target of experiment [10] is Serine/threonine-protein kinase Nek2 (Homo sapiens) (UniProt P51955). Nature of the experiment: Inhibition of recombinant human N-terminal His6-tagged NEK2A (1 to 445 residues) expressed in baculovirus infected Sf21 cells assessed as remaining activity at 10 uM using RFRRSRRMI as substrate incubated for 30 mins in presence of [gamma-33P]ATP by filter binding method relative to control.

Experiment [11] has as its target Insulin receptor-related protein (Homo sapiens) (UniProt P14616). Nature of the experiment: Inhibition of recombinant human N-terminal His6-tagged IRR (944 to 1236 residues) expressed in baculovirus infected Sf21 cells assessed as remaining activity at 10 uM using MBP as substrate incubated for 30 mins in presence of [gamma-33P]ATP by filter binding method relative to control.

The test system of experiment [12] is Serine/threonine-protein kinase Sgk1 (Homo sapiens), O00141 [S422D]. Nature of the experiment: Inhibition of recombinant human His6-tagged SGK1 S422D mutant (60 to 431 residues) expressed in baculovirus infected Sf21 cells assessed as remaining activity at 10 uM using GRPRTSSFAEGKK as substrate incubated for 30 mins in presence of [gamma-33P]ATP by filter binding method relative to control. The gist of the method:
as §2

Experiment [13] concerns RAC-alpha serine/threonine-protein kinase (Homo sapiens), P31749 [S473D]. Nature of the experiment: Inhibition of recombinant human His6-tagged AKT1 S473D mutant (118 to 480 residues) expressed in baculovirus infected Sf21 cells assessed as remaining activity at 1 uM using crosstide peptide as substrate incubated for 30 mins in presence of [gamma-33P]ATP by filter binding method relative to control. The gist of the method: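 Radiometric panel assay run robotically at 21 °C for 30 min, linear in time and enzyme. […] Activity is expressed as percentage of the compound-omitted control, averaged from triplicates ± S.D.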
RAC-alpha serine/threonine-protein kinase (Homo sapiens), P31749 [S473D], sequence (P31749 whole entry S473D, the tested form may be a part): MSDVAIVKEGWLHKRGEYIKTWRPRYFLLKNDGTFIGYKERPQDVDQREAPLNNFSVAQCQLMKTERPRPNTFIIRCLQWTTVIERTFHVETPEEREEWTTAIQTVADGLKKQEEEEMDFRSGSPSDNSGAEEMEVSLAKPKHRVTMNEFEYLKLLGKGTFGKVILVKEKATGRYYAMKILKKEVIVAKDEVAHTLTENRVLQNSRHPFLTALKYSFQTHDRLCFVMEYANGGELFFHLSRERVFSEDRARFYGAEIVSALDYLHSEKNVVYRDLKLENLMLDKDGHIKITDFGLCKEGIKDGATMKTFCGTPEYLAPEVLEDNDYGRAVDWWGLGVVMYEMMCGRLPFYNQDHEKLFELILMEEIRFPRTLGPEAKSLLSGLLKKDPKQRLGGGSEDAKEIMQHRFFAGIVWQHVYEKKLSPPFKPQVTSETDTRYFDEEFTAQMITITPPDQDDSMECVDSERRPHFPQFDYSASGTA

Ephrin type-B receptor 3 (Homo sapiens), sequence (P54753 whole entry, the tested form may be a part): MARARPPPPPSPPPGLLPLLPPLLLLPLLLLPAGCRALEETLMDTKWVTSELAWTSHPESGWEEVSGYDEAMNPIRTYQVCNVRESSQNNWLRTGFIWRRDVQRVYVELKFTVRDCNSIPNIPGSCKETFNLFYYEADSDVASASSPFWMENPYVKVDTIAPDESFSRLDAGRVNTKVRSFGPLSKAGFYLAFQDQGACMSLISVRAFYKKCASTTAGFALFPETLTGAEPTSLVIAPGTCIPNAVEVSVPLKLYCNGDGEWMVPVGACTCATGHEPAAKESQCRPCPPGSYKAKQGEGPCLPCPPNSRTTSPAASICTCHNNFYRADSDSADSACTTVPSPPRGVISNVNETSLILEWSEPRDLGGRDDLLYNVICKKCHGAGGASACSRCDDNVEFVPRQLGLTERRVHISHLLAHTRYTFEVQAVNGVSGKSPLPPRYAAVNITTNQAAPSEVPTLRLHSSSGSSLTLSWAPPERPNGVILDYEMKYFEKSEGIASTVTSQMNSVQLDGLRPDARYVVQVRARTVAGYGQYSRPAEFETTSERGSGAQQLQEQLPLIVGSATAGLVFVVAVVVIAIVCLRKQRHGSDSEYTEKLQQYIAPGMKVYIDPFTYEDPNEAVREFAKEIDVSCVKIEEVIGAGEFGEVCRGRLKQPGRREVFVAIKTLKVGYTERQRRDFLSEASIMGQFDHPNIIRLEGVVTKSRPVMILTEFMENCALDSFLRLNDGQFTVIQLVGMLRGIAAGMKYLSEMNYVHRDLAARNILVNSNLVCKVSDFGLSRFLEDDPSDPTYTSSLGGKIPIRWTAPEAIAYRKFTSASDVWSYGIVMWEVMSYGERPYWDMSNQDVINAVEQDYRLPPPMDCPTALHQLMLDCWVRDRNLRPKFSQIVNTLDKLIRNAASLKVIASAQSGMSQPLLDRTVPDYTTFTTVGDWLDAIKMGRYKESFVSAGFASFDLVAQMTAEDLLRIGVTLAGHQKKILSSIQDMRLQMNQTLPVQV
Serine/threonine-protein kinase PAK 6 (Homo sapiens), sequence (Q9NQU5 whole entry, looked up, the tested form may be a part): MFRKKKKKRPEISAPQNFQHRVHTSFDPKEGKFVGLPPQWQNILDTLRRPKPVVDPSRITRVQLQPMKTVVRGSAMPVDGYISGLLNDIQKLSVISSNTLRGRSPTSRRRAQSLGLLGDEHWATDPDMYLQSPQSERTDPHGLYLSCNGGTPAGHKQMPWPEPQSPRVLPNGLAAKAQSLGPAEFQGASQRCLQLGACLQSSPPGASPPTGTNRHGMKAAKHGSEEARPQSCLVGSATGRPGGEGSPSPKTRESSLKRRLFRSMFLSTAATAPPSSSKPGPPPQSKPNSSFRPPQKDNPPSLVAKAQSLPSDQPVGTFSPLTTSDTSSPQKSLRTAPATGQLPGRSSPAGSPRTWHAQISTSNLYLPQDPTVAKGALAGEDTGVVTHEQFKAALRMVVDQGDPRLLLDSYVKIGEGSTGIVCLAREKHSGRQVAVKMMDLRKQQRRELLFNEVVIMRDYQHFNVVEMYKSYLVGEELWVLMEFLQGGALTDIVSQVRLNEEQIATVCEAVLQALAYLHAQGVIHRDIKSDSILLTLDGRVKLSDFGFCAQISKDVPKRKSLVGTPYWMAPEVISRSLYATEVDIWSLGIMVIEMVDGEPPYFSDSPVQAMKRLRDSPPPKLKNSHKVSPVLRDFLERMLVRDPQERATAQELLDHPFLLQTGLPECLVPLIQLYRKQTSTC
Ribosomal protein S6 kinase beta-1 (Homo sapiens), P23443 [T412E], sequence (P23443 whole entry T412E, looked up, the tested form may be a part): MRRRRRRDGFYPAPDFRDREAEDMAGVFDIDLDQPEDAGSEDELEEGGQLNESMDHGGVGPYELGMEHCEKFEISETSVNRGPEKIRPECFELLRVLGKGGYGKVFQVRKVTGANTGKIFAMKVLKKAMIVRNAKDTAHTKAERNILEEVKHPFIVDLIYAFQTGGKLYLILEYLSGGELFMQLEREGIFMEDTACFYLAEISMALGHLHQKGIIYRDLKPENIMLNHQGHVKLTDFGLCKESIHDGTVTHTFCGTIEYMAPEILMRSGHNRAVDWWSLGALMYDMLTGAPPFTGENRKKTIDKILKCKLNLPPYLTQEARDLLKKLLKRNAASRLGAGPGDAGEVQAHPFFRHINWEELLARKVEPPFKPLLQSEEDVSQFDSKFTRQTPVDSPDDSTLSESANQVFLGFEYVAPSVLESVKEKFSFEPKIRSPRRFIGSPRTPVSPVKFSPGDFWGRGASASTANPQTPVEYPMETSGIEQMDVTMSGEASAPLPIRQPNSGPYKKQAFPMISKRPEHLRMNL
Homeodomain-interacting protein kinase 2 (Homo sapiens), sequence (Q9H2X6 whole entry, looked up, the tested form may be a part): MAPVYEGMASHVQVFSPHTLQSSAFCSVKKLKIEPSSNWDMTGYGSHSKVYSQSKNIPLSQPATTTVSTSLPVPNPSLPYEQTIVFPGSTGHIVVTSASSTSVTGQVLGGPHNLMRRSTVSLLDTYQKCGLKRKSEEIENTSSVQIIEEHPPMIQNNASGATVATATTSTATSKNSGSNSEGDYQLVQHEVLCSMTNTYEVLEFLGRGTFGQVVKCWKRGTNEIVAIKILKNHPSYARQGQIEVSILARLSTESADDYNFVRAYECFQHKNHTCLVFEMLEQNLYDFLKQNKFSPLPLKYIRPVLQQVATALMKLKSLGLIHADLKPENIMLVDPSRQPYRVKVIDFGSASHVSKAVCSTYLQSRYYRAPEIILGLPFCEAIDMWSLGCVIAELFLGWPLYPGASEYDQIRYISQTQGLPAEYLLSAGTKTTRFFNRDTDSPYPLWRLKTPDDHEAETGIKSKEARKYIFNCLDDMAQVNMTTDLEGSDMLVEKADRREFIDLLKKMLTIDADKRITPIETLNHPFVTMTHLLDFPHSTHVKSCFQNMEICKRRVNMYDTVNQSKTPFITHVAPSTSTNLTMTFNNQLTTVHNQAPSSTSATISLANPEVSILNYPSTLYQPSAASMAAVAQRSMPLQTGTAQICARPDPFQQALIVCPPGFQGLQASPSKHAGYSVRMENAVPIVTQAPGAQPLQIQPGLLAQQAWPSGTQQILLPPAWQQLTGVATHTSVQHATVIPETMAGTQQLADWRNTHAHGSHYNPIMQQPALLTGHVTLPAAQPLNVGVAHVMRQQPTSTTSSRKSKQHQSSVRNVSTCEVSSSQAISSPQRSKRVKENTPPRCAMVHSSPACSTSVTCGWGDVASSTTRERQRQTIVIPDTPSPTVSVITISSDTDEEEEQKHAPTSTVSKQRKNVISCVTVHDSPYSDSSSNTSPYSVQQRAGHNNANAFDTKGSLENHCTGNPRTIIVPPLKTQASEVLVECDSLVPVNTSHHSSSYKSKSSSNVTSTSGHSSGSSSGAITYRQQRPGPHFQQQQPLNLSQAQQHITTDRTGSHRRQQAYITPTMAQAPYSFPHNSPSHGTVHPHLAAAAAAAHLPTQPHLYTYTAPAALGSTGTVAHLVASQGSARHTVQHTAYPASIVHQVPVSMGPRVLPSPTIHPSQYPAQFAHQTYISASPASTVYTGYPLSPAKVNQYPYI
Myosin light chain kinase (Homo sapiens), sequence (Q32MK0 whole entry): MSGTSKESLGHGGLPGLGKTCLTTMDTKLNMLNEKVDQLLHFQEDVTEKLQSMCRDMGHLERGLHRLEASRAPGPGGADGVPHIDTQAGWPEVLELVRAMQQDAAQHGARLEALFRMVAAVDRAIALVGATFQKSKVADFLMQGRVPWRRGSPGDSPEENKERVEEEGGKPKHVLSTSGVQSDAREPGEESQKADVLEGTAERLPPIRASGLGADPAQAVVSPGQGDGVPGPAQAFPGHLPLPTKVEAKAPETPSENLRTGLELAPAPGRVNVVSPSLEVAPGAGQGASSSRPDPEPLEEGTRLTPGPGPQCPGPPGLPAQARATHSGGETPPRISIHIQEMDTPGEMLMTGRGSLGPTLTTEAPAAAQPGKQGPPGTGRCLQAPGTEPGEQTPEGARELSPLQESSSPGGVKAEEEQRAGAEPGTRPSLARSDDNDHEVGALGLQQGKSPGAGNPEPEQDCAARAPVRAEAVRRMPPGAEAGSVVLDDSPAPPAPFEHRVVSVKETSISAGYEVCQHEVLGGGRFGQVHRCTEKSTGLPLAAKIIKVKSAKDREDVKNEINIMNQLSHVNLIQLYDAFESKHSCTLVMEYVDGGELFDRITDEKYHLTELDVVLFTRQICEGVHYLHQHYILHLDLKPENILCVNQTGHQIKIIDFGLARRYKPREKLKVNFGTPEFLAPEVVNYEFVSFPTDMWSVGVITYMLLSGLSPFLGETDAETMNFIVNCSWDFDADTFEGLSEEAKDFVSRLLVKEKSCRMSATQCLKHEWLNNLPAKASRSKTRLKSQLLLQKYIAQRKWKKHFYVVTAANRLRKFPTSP

Regarding `COc1ccc(-c2ccc3c(N4CCOCC4)nc(N4C[C@@H](C)O[C@@H](C)C4)nc3n2)cc1CO` [Ku-0063794], the Activity in experiment [1] amounted to 100%; in experiment [2] it was 89%; in experiment [3] it was 75%; in experiment [4], 108%; in experiment [5], 104%; in [6] it was 88%. Moreover, the Activity in experiment [7] came to 90%; in experiment [8], 82%; in experiment [9], 104%; in experiment [10], 86%; in [11], 71%; in experiment [12], 64%. Besides, in experiment [13], the Activity is 98%. Besides, in the experiment on HEK293, the inhibition entry is “inactive”. Further, the inhibition result on mTORC1 (Homo sapiens) was “Active”.
